The source made the active and inactive calls. The rule behind the calls is not given here.

One data set concerns SMMC-7721. Briefly: Antiproliferative activity against human SMMC7721 cells after 24 hrs by MTT assay. Type of data set: functional, cell-based. As to conditions: SMMC-7721, 24 h. The method, boiled down: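 Cells grown at 37 °C in humidified 5% CO2 with benzylpenicillin and streptomycin. Compounds came from 0.01 mol/L DMSO stocks and were tested at eight two-fold dilutions in triplicate, with medium-only controls, for 24 h. MTT absorbance was read at 570 nm. Survival = A_treatment/A_control × 100. IC50 is the concentration giving 50% viability inhibition, as the mean of two separate experiments.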
(In general: Formazan colour is commonly taken as a measure of viable cells.)

Data set [1] relates to HepG2. Briefly: Induction of apoptosis in human HepG2 cells assessed as pre-necrotic cells at 1 uM after 24 hrs using annexin V-propidium iodide staining by flow cytometry (reference value: 0.5%). Type of data set: functional.
Data set [2] relates to HepG2. Put plainly: Induction of apoptosis in human HepG2 cells assessed as early apoptotic cells at 2 uM after 24 hrs using annexin V-propidium iodide staining by flow cytometry (reference value: 3%). It counts as functional. On the technique in general: A flow cytometer gives signals particle by particle.
For data set [3], the system named is HepG2. Put plainly: Induction of apoptosis in human HepG2 cells assessed as late apoptotic cells at 2 uM after 24 hrs using annexin V-propidium iodide staining by flow cytometry (reference value: 3.4%). It counts as functional.
Data set [4] relates to HepG2. Put plainly: Induction of apoptosis in human HepG2 cells assessed as viable cells at 4 uM after 24 hrs using annexin V-propidium iodide staining by flow cytometry (reference value: 93.2%). As to conditions: HepG2, 24 h, read-out: Activity. It counts as functional.
The subject of data set [5] is HepG2. Put plainly: Induction of apoptosis in human HepG2 cells assessed as early apoptotic cells at 4 uM after 24 hrs using annexin V-propidium iodide staining by flow cytometry (reference value: 3%). It counts as functional.
Data set [6] concerns HepG2. Put plainly: Cell cycle arrest in human HepG2 cells assessed as accumulation at G2/M phase at 1 uM after 24 hrs using propidium iodide by Flow cytometry. Type of data set: functional, cell-based. An outline of the steps:
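HepG2 cells synchronised by 24 h serum starvation, then treated 24 h at 1, 2 or 4 µM. Cells fixed overnight in 70% ethanol at 4 °C and stained 15 min at 37 °C in the dark with hypotonic PI solution (0.1% sodium citrate, 0.1% Triton X-100, 0.05 mg/ml PI, 0.01 mg/ml RNase). DNA content measured by flow cytometry.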

Data set [7] deals with HepG2. Briefly: Induction of apoptosis in human HepG2 cells assessed as decrease in bcl-2 expression at 1 uM after 24 hrs by Western blot analysis. It counts as functional, cell-based. The method, boiled down: (§1)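 HepG2 cells treated 24 h at 1, 2 or 4 µM. Lysed in Tris-Cl pH 6.8 buffer containing SDS, glycerol, β-mercaptoethanol, PMSF and aprotinin; cleared at 12 000 × g, 15 min, 4 °C. Protein measured by BCA. Samples run on 15% SDS-PAGE, transferred to PVDF, probed overnight at 4 °C with primary antibodies against bcl-2, bax and pro-caspase-3, then IRDye 800 secondary 1 h at 37 °C.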

The subject of data set [8] is HepG2. Put plainly: Induction of apoptosis in human HepG2 cells assessed as decrease in bcl-2 expression at 2 uM after 24 hrs by Western blot analysis. It counts as functional, cell-based. An outline of the steps:
as §1

The test system of data set [9] is HepG2. Put plainly: Induction of apoptosis in human HepG2 cells assessed as decrease in pro-caspase-3 expression at 1 uM after 24 hrs by Western blot analysis. Type of data set: functional, cell-based. The method, boiled down:
as §1
On the technique in general: A western blot detects proteins with antibodies after separation by electrophoresis.

For data set [10], the system named is HepG2. Put plainly: Induction of apoptosis in human HepG2 cells assessed as decrease in pro-caspase-3 expression at 2 uM after 24 hrs by Western blot analysis. Type of data set: functional, cell-based. An outline of the steps: as §1
Data set [11] concerns HepG2. Briefly: Induction of apoptosis in human HepG2 cells assessed as decrease in pro-caspase-3 expression at 4 uM after 24 hrs by Western blot analysis. Type of data set: functional, cell-based. An outline of the steps:
as §1

The test system of data set [12] is HepG2. Briefly: Induction of apoptosis in human HepG2 cells assessed as effect on bax protein expression at 1 uM after 24 hrs by Western blot analysis. Type of data set: functional, cell-based. An outline of the steps:
as §1

Data set [13] deals with Mus musculus. Put plainly: Toxicity in Kunming mouse xenografted with human HepG2 cells assessed as change in body weight at 12.5 mg/kg, iv administered 24 hrs after tumor implantation one dose per two day for total of four treatment measured after 24 hrs last postdose (reference value: 20.20 +/- 1.99 g). It counts as organism-based. Further details: dose 12.5 mg/kg, route intravenous. As to conditions: in vivo.

Data set [14] has as its system HepG2. Put plainly: Induction of apoptosis in human HepG2 cells assessed as appearance of necrosis at 4 uM after 24 hrs by light microscopy. Type of data set: functional, cell-based. An outline of the steps:
(§2)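 HepG2 cells seeded at 1 × 10⁵ cells/well and treated 24 h at 1, 2 or 4 µM. Living cells first viewed under inverted light microscope (×200). Cells then fixed 20 min in 4% paraformaldehyde, stained 10 min with DAPI (1 mg/ml) and examined by fluorescence microscopy (×400, 340 nm excitation) for nuclear changes and apoptotic bodies.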

Data set [15] relates to HepG2. Briefly: Induction of apoptosis in human HepG2 cells assessed as appearance of apoptotic bodies at 1 to 4 uM after 24 hrs using DAPI staining by fluorescent microscopy. It counts as functional, cell-based. An outline of the steps:
as §2

Data set [16] has as its system Mus musculus. Put plainly: Toxicity in Kunming mouse xenografted with human HepG2 cells assessed as change in body weight at 50 mg/kg, iv administered 24 hrs after tumor implantation one dose per two day for total of four treatment measured after 24 hrs last postdose (reference value: 19.10 +/- 1.29 g). As to conditions: in vivo.
In data set [17] the test system is Heps hepatoma (Mus musculus). Briefly: Antitumor activity against murine Heps hepatoma cells transplanted in Kunming mouse assessed as tumor growth inhibition at 25 mg/kg, iv administered 24 hrs after tumor implantation one dose per two day for total of four treatment measured after 24 hrs last postdose relative to control.
Data set [18] concerns Heps hepatoma (Mus musculus). Put plainly: Antitumor activity against murine Heps hepatoma cells transplanted in Kunming mouse assessed as tumor growth inhibition at 50 mg/kg, iv administered 24 hrs after tumor implantation one dose per two day for total of four treatment measured after 24 hrs last postdose relative to control.
For data set [19], the system named is Heps hepatoma (Mus musculus). Briefly: Antitumor activity against murine Heps hepatoma cells transplanted in Kunming mouse assessed as tumor growth inhibition at 12.5 mg/kg, iv administered 24 hrs after tumor implantation one dose per two day for total of four treatment measured after 24 hrs last postdose relative to control.

`CC(C)=CCC12OC(C)(C)C3CC(C=C4C(=O)c5c(O)cccc5OC431)C2=O` (stereo not given): the concentration for half-maximal inhibition (IC50) in the data set on SMMC-7721 is 8.06 µM. In addition, the Activity with HepG2 [1] was 0.8%; in the data set with HepG2 [2], 18.9%; in the data set on HepG2 [3] it was 8.1%; in the data set on HepG2 [5] it was 23.3%; in the data set on Mus musculus [13], 26.3 g; with Mus musculus [16] it was 24.7 g. Besides, the viability at 4 µM in the data set with HepG2 [4] worked out at 68.2%. Further, the result in the data set on HepG2 [6], with HepG2 [7], in the data set on HepG2 [8], with HepG2 [9], in the data set with HepG2 [10] and in the data set on HepG2 [11] was Active. For the same molecule, the result in the data set on HepG2 [14] and with HepG2 [15] was Active. The result with HepG2 [12] was inactive. The inhibition in vivo at 25 mg/kg in data set [17] came out at 32.3%. Moreover, the inhibition in vivo at 50 mg/kg in data set [18] stood at 49.2%. In data set [19], the inhibition in vivo at 12.5 mg/kg came out at 14.9%.

Broadly, the IC50 is the concentration needed to halve the response being measured. Read a low IC50 as greater potency. As a reminder, the inhibition in vivo is the change of the read-out against control, counted positive when it falls.

Values taken from ChEMBL document CHEMBL1759837, “Studies on chemical modification and biology of a natural product, gambogic acid (III): determination of the essential pharmacophore for biological activity” (Eur J Med Chem, 2011).
